Assay results reported in ChEMBL document CHEMBL4680134, “Structural optimization of natural product nordihydroguaretic acid to discover novel analogues as AcrB inhibitors” (Eur J Med Chem, 2020).
Values after ≈ are worked out from the molar mass of the structure shown. Each block holds one compound with its values, some of them ahead of it.

How the values were obtained:
[1] = Growth inhibition of Escherichia coli BW25113 expressing AcrB after 18 hrs by broth microdilution assay
In short: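 MIC determined by 96-well broth microdilution in E. coli BW25113 expressing AcrB ((+)AcrB) and an isogenic acrB-deleted strain ((-)AcrB). Used to set the compound concentrations for synergy testing that produce no direct antibacterial effect.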

Cell membrane [2] = assay: Induction of inner membrane permeabilization in CCCP treated wild type Escherichia coli BW25113 measured after 10 mins by Di0C2(3) probe based fluorimetric method; settings: escherichia coli bw25113, 10 min
In short: (§1)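 Cells left untreated or exposed to compound at 8-256 µg/mL for 10 min, then DiOC2(3) added and fluorescence followed to plateau. Cells re-energized with 0.5% glucose; membrane potential build-up read as fluorescence rise to plateau, then dissipated with CCCP.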

[3] = biological target: T1, Multidrug efflux pump subunit AcrB (Escherichia coli (strain K12)) (UniProt P31224); assay: Inhibition of AcrB in Escherichia coli BW25113 assessed as potentiation of erythromycin induced antibacterial activity by measuring fold change in erythromycin MIC at 32 ug/ml measured after 18 hrs by checkerboard titration method relative to erythromycin alone; settings: dose 32.0 µg/ml
T1 sequence (whole entry): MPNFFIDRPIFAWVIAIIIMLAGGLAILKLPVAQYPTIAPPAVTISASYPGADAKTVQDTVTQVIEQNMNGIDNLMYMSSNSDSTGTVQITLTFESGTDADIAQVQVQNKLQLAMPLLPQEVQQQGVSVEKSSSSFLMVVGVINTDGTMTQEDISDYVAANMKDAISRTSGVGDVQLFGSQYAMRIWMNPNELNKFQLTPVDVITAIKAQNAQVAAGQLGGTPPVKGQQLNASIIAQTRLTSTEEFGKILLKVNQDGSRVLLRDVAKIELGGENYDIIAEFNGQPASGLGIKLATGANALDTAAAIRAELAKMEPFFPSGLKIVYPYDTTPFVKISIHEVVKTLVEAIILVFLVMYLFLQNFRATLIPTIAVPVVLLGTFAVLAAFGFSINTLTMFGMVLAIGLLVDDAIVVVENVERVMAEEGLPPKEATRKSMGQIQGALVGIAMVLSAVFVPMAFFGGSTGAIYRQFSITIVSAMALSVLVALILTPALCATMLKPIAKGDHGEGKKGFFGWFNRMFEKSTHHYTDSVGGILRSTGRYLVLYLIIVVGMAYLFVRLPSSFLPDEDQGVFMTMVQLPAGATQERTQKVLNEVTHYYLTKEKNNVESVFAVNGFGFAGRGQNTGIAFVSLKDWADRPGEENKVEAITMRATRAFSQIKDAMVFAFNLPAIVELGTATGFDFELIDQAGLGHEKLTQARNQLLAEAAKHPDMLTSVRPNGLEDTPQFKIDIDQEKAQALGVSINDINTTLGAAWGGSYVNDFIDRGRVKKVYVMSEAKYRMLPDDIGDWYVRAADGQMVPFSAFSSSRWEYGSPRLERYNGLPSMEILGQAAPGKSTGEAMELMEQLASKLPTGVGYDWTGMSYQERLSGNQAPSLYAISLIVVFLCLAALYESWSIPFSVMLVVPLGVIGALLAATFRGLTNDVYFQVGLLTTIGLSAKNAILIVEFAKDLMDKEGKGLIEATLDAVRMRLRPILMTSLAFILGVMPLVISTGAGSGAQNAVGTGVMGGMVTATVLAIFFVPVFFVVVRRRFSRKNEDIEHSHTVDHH

Cell membrane [4] = assay: Induction of inner membrane permeabilization in CCCP treated wild type Escherichia coli BW25113 at 64 to 256 ug/ml measured after 10 mins by Di0C2(3) probe based fluorimetric method; settings: escherichia coli bw25113, 10 min, dose 64-256 µg/ml; in short: as §1
[5] = biological target: T1, Multidrug efflux pump subunit AcrB (Escherichia coli (strain K12)); assay: Inhibition of AcrB in Escherichia coli BW25113 assessed as potentiation of tetraphenylphosphonium induced antibacterial activity by measuring fold change in tetraphenylphosphonium MIC at 256 ug/ml measured after 18 hrs by checkerboard titration method relative to tetraphenylphosphonium alone; settings: dose 256.0 µg/ml
Cell membrane [6] = assay: Induction of inner membrane permeabilization in CCCP treated wild type Escherichia coli BW25113 at 16 ug/ml measured after 10 mins by Di0C2(3) probe based fluorimetric method; settings: escherichia coli bw25113, 10 min, dose 16 µg/ml; in short: as §1

fold change (FC) [3]: 4
Structure (SMILES): Cc1ccc(C(=O)NCCc2ccc(O)c(O)c2)cc1
MIC [1]: 64 µg/mL (≈ 236 µM) | Activity (Cell membrane [2]): Toxic

Structure (SMILES): C[C@H](Cc1ccc(O)c(O)c1)[C@@H](C)Cc1ccc(O)c(O)c1 [MASOPROCOL]
Activity (Cell membrane [4]): Toxic

fold change (FC) [5]: 32
Structure (SMILES): Oc1ccc(CCCCCc2ccc(O)c(O)c2)cc1O

Structure (SMILES): Oc1ccc(CCCCc2cc3cccc4ccc5cccc2c5c43)cc1O
Activity (Cell membrane [6]): Non-Toxic
